# Laboratory results taken from ChEMBL document CHEMBL1926550, “Synthesis and antibacterial activity of naphthyridone derivatives containing mono/difluoro-methyloxime pyrrolidine scaffolds” (2012).
# Test system: Enterococcus faecium
# Test: Antibacterial activity against Enterococcus faecium 09-6 after 18 hrs by two fold serial dilution method
# Type: functional
# Details: 09-6, 18 h
# Summary of the method: (§1)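 Agar two-fold serial dilution in melted Mueller-Hinton agar, final concentrations 128 down to 0.008 μg/mL. Plates inoculated with 10⁴ cfu and incubated at 35 °C for 18 h. MIC taken as the lowest concentration giving no visible growth on the plate.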
row,SMILES,MIC
1,CC1(CN)CN(c2ccc3c(=O)c(C(=O)O)cn(C4CC4)c3n2)C/C1=N\OCF (racemic),0.5 µg/mL

# Test system: Staphylococcus aureus
# Test: Antibacterial activity against methicillin-sensitive Staphylococcus aureus 10-2 after 18 hrs by two fold serial dilution method
# Type: functional
# Details: 10-2, 18 h
# Summary of the method: as §1
row,SMILES,MIC
1,CC1(CN)CN(c2ccc3c(=O)c(C(=O)O)cn(C4CC4)c3n2)C/C1=N\OCF (racemic),32 µg/mL

# Test system: Pseudomonas aeruginosa
# Test: Antibacterial activity against Pseudomonas aeruginosa 10-3 after 18 hrs by two fold serial dilution method
# Type: functional
# Details: 10-3, 18 h
# Summary of the method: as §1
row,SMILES,MIC
1,CC1(CN)CN(c2ccc3c(=O)c(C(=O)O)cn(C4CC4)c3n2)C/C1=N\OCF (racemic),8 µg/mL

# Test system: Staphylococcus aureus
# Test: Antibacterial activity against methicillin-resistant Staphylococcus aureus 10-2 after 18 hrs by two fold serial dilution method
# Type: functional
# Details: 10-2, 18 h
# Summary of the method: (§2)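 Agar two-fold serial dilution in melted Mueller-Hinton agar, 128 to 0.008 μg/mL. Plates inoculated with 10⁴ cfu, incubated 35 °C for 18 h. MIC taken as lowest concentration giving no visible growth on the plate.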
row,SMILES,MIC
1,CC1(CN)CN(c2ccc3c(=O)c(C(=O)O)cn(C4CC4)c3n2)C/C1=N\OCF (racemic),8 µg/mL

# Test system: Staphylococcus aureus
# Test: Antibacterial activity against methicillin-sensitive Staphylococcus aureus 10-1 after 18 hrs by two fold serial dilution method
# Type: functional
# Details: 10-1, 18 h
# Summary of the method: as §1
row,SMILES,MIC
1,CC1(CN)CN(c2ccc3c(=O)c(C(=O)O)cn(C4CC4)c3n2)C/C1=N\OCF (racemic),0.5 µg/mL

# Test system: Escherichia coli
# Test: Antibacterial activity against Escherichia coli 10-1 after 18 hrs by two fold serial dilution method
# Type: functional
# Details: 10-1, 18 h
# Summary of the method: as §1
row,SMILES,MIC
1,CC1(CN)CN(c2ccc3c(=O)c(C(=O)O)cn(C4CC4)c3n2)C/C1=N\OCF (racemic),> 128 µg/mL

# Test system: Staphylococcus aureus
# Test: Antibacterial activity against methicillin-sensitive Staphylococcus aureus 10-6 after 18 hrs by two fold serial dilution method
# Type: functional
# Details: 10-6, 18 h
# Summary of the method: as §1
row,SMILES,MIC
1,CC1(CN)CN(c2ccc3c(=O)c(C(=O)O)cn(C4CC4)c3n2)C/C1=N\OCF (racemic),0.03 µg/mL

# Test system: Staphylococcus epidermidis
# Test: Antibacterial activity against methicillin-sensitive Staphylococcus epidermidis 10-2 after 18 hrs by two fold serial dilution method
# Type: functional
# Details: 10-2, 18 h
# Summary of the method: as §1
row,SMILES,MIC
1,CC1(CN)CN(c2ccc3c(=O)c(C(=O)O)cn(C4CC4)c3n2)C/C1=N\OCF (racemic),64 µg/mL

# Test system: Enterococcus faecium
# Test: Antibacterial activity against Enterococcus faecium 09-4 after 18 hrs by two fold serial dilution method
# Type: functional
# Details: 09-4, 18 h
# Summary of the method: as §1
row,SMILES,MIC
1,CC1(CN)CN(c2ccc3c(=O)c(C(=O)O)cn(C4CC4)c3n2)C/C1=N\OCF (racemic),0.5 µg/mL

# Test system: Enterococcus faecium
# Test: Antibacterial activity against Enterococcus faecium 09-1 after 18 hrs by two fold serial dilution method
# Type: functional
# Details: 09-1, 18 h
# Summary of the method: as §1
row,SMILES,MIC
1,CC1(CN)CN(c2ccc3c(=O)c(C(=O)O)cn(C4CC4)c3n2)C/C1=N\OCF (racemic),32 µg/mL

# Test system: Pseudomonas aeruginosa
# Test: Antibacterial activity against Pseudomonas aeruginosa 10-2 after 18 hrs by two fold serial dilution method
# Type: functional
# Details: 10-2, 18 h
# Summary of the method: as §1
row,SMILES,MIC
1,CC1(CN)CN(c2ccc3c(=O)c(C(=O)O)cn(C4CC4)c3n2)C/C1=N\OCF (racemic),64 µg/mL

# Test system: Staphylococcus epidermidis
# Test: Antibacterial activity against methicillin-resistant Staphylococcus epidermidis 10-1 after 18 hrs by two fold serial dilution method
# Type: functional
# Details: 10-1, 18 h
# Summary of the method: as §2
row,SMILES,MIC
1,CC1(CN)CN(c2ccc3c(=O)c(C(=O)O)cn(C4CC4)c3n2)C/C1=N\OCF (racemic),4 µg/mL

# Test system: Enterococcus faecium
# Test: Antibacterial activity against Enterococcus faecium 09-5 after 18 hrs by two fold serial dilution method
# Type: functional
# Details: 09-5, 18 h
# Summary of the method: as §1
row,SMILES,MIC
1,CC1(CN)CN(c2ccc3c(=O)c(C(=O)O)cn(C4CC4)c3n2)C/C1=N\OCF (racemic),32 µg/mL

# Test system: Enterococcus faecium
# Test: Antibacterial activity against Enterococcus faecium 09-2 after 18 hrs by two fold serial dilution method
# Type: functional
# Details: 09-2, 18 h
# Summary of the method: as §1
row,SMILES,MIC
1,CC1(CN)CN(c2ccc3c(=O)c(C(=O)O)cn(C4CC4)c3n2)C/C1=N\OCF (racemic),32 µg/mL

# Test system: Pseudomonas aeruginosa
# Test: Antibacterial activity against Pseudomonas aeruginosa 10-1 after 18 hrs by two fold serial dilution method
# Type: functional
# Details: 10-1, 18 h
# Summary of the method: as §1
row,SMILES,MIC
1,CC1(CN)CN(c2ccc3c(=O)c(C(=O)O)cn(C4CC4)c3n2)C/C1=N\OCF (racemic),0.5 µg/mL

# Test system: Staphylococcus aureus
# Test: Antibacterial activity against Staphylococcus aureus ATCC 25923 after 18 hrs by two fold serial dilution method
# Type: functional
# Details: ATCC 25923, 18 h
# Summary of the method: as §1
row,SMILES,MIC
1,CC1(CN)CN(c2ccc3c(=O)c(C(=O)O)cn(C4CC4)c3n2)C/C1=N\OCF (racemic),0.03 µg/mL

# Test system: Streptococcus pneumoniae
# Test: Antibacterial activity against Streptococcus pneumoniae 10-1 after 18 hrs by two fold serial dilution method
# Type: functional
# Details: 10-1, 18 h
# Summary of the method: as §1
row,SMILES,MIC
1,CC1(CN)CN(c2ccc3c(=O)c(C(=O)O)cn(C4CC4)c3n2)C/C1=N\OCF (racemic),0.015 µg/mL

# Test system: Staphylococcus aureus
# Test: Antibacterial activity against methicillin-resistant Staphylococcus aureus 10-4 after 18 hrs by two fold serial dilution method
# Type: functional
# Details: 10-4, 18 h
# Summary of the method: as §2
row,SMILES,MIC
1,CC1(CN)CN(c2ccc3c(=O)c(C(=O)O)cn(C4CC4)c3n2)C/C1=N\OCF (racemic),128 µg/mL

# Test system: Staphylococcus aureus
# Test: Antibacterial activity against methicillin-sensitive Staphylococcus aureus 10-5 after 18 hrs by two fold serial dilution method
# Type: functional
# Details: 10-5, 18 h
# Summary of the method: as §1
row,SMILES,MIC
1,CC1(CN)CN(c2ccc3c(=O)c(C(=O)O)cn(C4CC4)c3n2)C/C1=N\OCF (racemic),0.03 µg/mL
